What was measured:
[1] = target: Sodium-dependent dopamine transporter (Rattus norvegicus, UniProt P23977); assay: Binding affinity towards Dopamine transporter by displacement of [3H]WIN-35428 radioligand from rat brain
[2] = target: Norepinephrine transporter (Rattus norvegicus, UniProt Q9WTR4); assay: Binding affinity towards norepinephrine transporter by displacement of [3H]nisoxetine radioligand from rat brain
[3] = target: Sodium-dependent serotonin transporter (Rattus norvegicus, UniProt P31652); assay: Binding affinity towards serotonin transporter by displacement of [3H]- paroxetine radioligand from rat brain
Method in brief: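 Midbrain tissue (1.5 mg original wet weight) with 0.2 nM [3H]paroxetine in 50 mM Tris, 120 mM NaCl, 5 mM KCl, pH 7.4, for 90 min at room temperature; nonspecific binding defined with 1 μM citalopram. Terminated by filtration through polyethylenimine-soaked GF/B filters with ice-cold buffer washes. Mean ± SE of four triplicate experiments.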

[4] = target: Monoamine transporters; serotonin & dopamine (Rattus norvegicus) (UniProt P31652+P23977); assay: Ratio between serotonin transporter and Dopamine transporter; format: protein assay
[5] = target: Monoamine transporters; Norepininephrine & dopamine (Rattus norvegicus) (UniProt P23977+Q9WTR4); assay: Ratio between norepinephrine and Dopamine transporter; format: protein assay

Chain of Sodium-dependent dopamine transporter (P23977 whole entry): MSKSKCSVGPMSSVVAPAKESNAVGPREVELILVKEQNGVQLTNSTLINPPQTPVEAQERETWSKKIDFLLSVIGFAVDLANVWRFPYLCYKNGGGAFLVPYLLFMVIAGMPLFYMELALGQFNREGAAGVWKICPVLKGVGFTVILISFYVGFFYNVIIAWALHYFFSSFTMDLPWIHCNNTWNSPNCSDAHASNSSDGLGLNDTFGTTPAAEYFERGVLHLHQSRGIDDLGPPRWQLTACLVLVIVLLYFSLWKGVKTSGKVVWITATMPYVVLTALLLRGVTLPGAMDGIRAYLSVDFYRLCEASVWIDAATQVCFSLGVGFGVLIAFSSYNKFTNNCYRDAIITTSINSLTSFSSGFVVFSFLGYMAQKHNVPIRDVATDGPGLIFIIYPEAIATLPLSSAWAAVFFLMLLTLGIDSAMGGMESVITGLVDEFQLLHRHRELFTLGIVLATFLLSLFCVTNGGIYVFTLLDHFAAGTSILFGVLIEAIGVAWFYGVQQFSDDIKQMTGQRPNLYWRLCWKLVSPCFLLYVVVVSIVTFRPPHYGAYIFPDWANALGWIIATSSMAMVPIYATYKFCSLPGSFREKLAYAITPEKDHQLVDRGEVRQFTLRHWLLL
Chain of Monoamine transporters; serotonin & dopamine (Rattus norvegicus) (P23977 whole entry, looked up): as the sequence (P23977 whole entry) above
Chain of Monoamine transporters; serotonin & dopamine (Rattus norvegicus) (P31652 whole entry, looked up): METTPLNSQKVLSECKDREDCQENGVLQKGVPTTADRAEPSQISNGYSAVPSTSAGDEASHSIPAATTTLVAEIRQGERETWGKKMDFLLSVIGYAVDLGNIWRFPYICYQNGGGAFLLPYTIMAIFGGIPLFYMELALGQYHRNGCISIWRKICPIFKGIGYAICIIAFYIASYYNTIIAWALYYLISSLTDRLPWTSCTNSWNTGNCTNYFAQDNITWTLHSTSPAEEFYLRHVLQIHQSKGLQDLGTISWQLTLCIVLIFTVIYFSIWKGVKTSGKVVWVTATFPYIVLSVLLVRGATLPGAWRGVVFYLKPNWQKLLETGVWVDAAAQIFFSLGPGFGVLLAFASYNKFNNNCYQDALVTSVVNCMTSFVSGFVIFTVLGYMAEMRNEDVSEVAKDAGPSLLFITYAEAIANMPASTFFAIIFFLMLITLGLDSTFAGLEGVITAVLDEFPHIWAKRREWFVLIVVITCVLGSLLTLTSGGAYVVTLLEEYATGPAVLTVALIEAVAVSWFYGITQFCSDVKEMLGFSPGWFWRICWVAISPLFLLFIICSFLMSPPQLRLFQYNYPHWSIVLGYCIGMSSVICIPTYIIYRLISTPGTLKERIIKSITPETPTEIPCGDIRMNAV
Chain of Sodium-dependent serotonin transporter (P31652 whole entry): as the sequence (P31652 whole entry, looked up) above
Chain of Norepinephrine transporter (Q9WTR4 whole entry): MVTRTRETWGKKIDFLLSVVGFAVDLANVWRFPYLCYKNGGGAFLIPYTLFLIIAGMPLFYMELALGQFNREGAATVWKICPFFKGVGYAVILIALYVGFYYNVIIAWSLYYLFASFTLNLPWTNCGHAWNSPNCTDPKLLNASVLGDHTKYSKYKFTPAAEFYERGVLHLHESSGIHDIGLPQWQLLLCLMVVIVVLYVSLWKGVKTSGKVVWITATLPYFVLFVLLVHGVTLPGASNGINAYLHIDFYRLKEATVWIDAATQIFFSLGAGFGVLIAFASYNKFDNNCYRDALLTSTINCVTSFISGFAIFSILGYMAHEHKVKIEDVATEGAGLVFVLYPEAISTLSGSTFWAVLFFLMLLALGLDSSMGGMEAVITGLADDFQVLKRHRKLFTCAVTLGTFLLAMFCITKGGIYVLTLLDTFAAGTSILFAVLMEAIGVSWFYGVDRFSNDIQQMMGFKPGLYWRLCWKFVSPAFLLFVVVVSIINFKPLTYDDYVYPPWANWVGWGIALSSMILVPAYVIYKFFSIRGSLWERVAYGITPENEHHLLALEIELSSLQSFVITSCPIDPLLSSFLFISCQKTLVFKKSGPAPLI

Structure (SMILES): CN1C2CC[C@@H]1C[C@H](c1ccc(Cl)cc1)C2c1nc(-c2ccc(Br)cc2)no1 (some centres undefined)
- IC50 [1]: 3.44 nM
- IC50 [2]: 1830 nM
- IC50 [3]: 106 nM
- Ratio [4]: 31
- Ratio [5]: 532

Structure (SMILES): COc1ccc(-c2noc(C3C4CC[C@H](C[C@@H]3c3ccc(Cl)cc3)N4C)n2)cc1 (some centres undefined)
- IC50 [1]: 1.81 nM
- IC50 [2]: 835 nM
- IC50 [3]: 337 nM
- Ratio [4]: 186
- Ratio [5]: 461

Structure (SMILES): CN1C2CC[C@@H]1C[C@H](c1ccc(Cl)cc1)C2c1nc(-c2ccccc2)no1 (some centres undefined)
- IC50 [1]: 1.62 nM
- IC50 [2]: 245 nM
- IC50 [3]: 195 nM
- Ratio [4]: 120
- Ratio [5]: 151

Structure (SMILES): CN1C2CC[C@@H]1C[C@H](c1ccc(Cl)cc1)C2c1nc(-c2ccc(Cl)cc2)no1 (some centres undefined)
- IC50 [1]: 4.06 nM
- IC50 [2]: 4070 nM
- IC50 [3]: 404 nM
- Ratio [4]: 100
- Ratio [5]: 1000

Structure (SMILES): Cc1noc(C2C3CC[C@H](C[C@@H]2c2ccccc2)N3C)n1 (stereo in doubt; 5a) [listing 1 of 2 here]
- Ratio [4]: 38
- Ratio [5]: 79

Structure (SMILES): Cc1noc(C2C3CC[C@H](C[C@@H]2c2ccccc2)N3C)n1 (stereo in doubt; 8) [listing 1 of 2 here]
- IC50 [1]: 167 nM
- IC50 [2]: 6990 nM
- IC50 [3]: 40600 nM

Structure (SMILES): Cc1noc(C2C3CC[C@H](C[C@@H]2c2ccccc2)N3C)n1 (stereo in doubt; 7) [listing 1 of 2 here]
- IC50 [1]: 204 nM
- IC50 [2]: 35800 nM
- IC50 [3]: 29400 nM

Structure (SMILES): CC(C)c1noc(C2C3CC[C@H](C[C@@H]2c2ccc(Cl)cc2)N3C)n1 (some centres undefined)
- IC50 [1]: 6 nM
- IC50 [2]: 135 nM
- IC50 [3]: 3460 nM
- Ratio [4]: 577
- Ratio [5]: 23

Structure (SMILES): Cc1ccc([C@H]2C[C@H]3CCC(C2C(=O)Oc2ccccc2)N3C)cc1 (some centres undefined)
- IC50 [1]: 3.27 nM
- IC50 [2]: 5830 nM
- IC50 [3]: 24500 nM
- Ratio [5]: 1780

Structure (SMILES): Cc1noc(C2C3CC[C@H](C[C@@H]2c2ccc(Cl)cc2)N3C)n1 (some centres undefined)
- IC50 [2]: 363 nM
- IC50 [3]: 2580 nM

Structure (SMILES): Cc1noc(C2C3CC[C@H](C[C@@H]2c2ccccc2)N3C)n1 (stereo in doubt; 8) [listing 2 of 2 here]
- Ratio [4]: 243
- Ratio [5]: 42

Structure (SMILES): CN1C2CCC1C(C(=O)Oc1ccccc1)C(c1ccc(Cl)cc1)C2 (centres undefined)
- IC50 [1]: 1.99 nM
- IC50 [2]: 2960 nM
- Ratio [5]: 1490

Structure (SMILES): COC(=O)[C@@H]1C2CC[C@H](C[C@@H]1c1ccccc1)N2C
- IC50 [2]: 920 nM

Structure (SMILES): Cc1ccc([C@H]2C[C@H]3CCC(C2c2nc(-c4ccccc4)no2)N3C)cc1 (some centres undefined)
- IC50 [1]: 2.33 nM
- IC50 [2]: 60 nM
- IC50 [3]: 1070 nM
- Ratio [4]: 459
- Ratio [5]: 26

Structure (SMILES): Cc1noc(C2C3CC[C@H](C[C@@H]2c2ccccc2)N3C)n1 (stereo in doubt; 7) [listing 2 of 2 here]
- Ratio [4]: 144
- Ratio [5]: 176

Structure (SMILES): Cc1noc(C2C3CC[C@H](C[C@@H]2c2ccccc2)N3C)n1 (stereo in doubt; 6) [listing 1 of 2 here]
- IC50 [1]: 1030 nM
- IC50 [2]: 71000 nM
- IC50 [3]: 33100 nM

Structure (SMILES): CC(C)OC(=O)C1C2CC[C@H](C[C@@H]1c1ccc(Cl)cc1)N2C (some centres undefined)
- IC50 [1]: 1.41 nM
- IC50 [2]: 778 nM
- IC50 [3]: 1400 nM
- Ratio [5]: 551

Structure (SMILES): Cc1noc(C2C3CC[C@H](C[C@@H]2c2ccccc2)N3C)n1 (stereo in doubt; 6) [listing 2 of 2 here]
- Ratio [4]: 32
- Ratio [5]: 69

Structure (SMILES): Cc1noc(C2C3CC[C@H](C[C@@H]2c2ccccc2)N3C)n1 (stereo in doubt; 5a) [listing 2 of 2 here]
- IC50 [1]: 100 nM
- IC50 [2]: 7880 nM
- IC50 [3]: 3830 nM

— ChEMBL document CHEMBL1127054, “3-Aryl-2-(3'-substituted-1',2',4'-oxadiazol-5'-yl)tropane analogues of cocaine: affinities at the cocaine binding site at the dopamine, serotonin, and norepinephrine transporters” (J Med Chem, 1993)
